Test [1] concerns the target T1, CjMTAN (Campylobacter jejuni subsp. jejuni, UniProt Z9IB28FKP7). Put plainly: CjMTAN inhibition by transition-state analogues. It counts as biochemical. The following applies: for Ki: from initial rates, MTA 1 mM, 25 °C, pH 7.4.
For test [2], the target named is T1, CjMTAN. Put plainly: CjMTAN substrate specificity, steady-state kinetics. It counts as biochemical. To be noted: 25 °C; for Km / kcat: substrate of CjMTAN, 50 mM Hepes-KOH pH 7.4; for h (Hill coefficient): substrate saturation, sigmoidal fit, pH 7.4. The gist of the method: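 Recombinant N-terminally His6-tagged CjMTAN from strain 81-176, expressed in E. coli and Ni-NTA purified. Substrate varied from 1 to 100 µM, with stock concentrations set by A260. Reaction contained 1 U xanthine oxidase to convert released adenine to 2,8-dihydroxyadenine, read at 305 nm (15.5 mM–1 cm–1). Started with 50 nM enzyme and followed up to 5 min. Initial rates in duplicate or triplicate, fitted to Michaelis-Menten and/or allosteric sigmoidal equations.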

In test [3] the test system is C. jejuni. Put plainly: C. jejuni growth IC50 in liquid culture media. Type of test: cell-based. To be noted: Campylobacter jejuni, 16.4 h, read-out: IC50 C. jejuni growth.
In test [4] the test system is C. jejuni. The test can be described thus: C. jejuni growth IC50 on Mueller-Hinton agar. Type of test: cell-based. To be noted: Campylobacter jejuni, 144 h, read-out: IC50 C. jejuni growth.

For the molecule `Nc1ncnc2c(CN3CC(O)C(CSc4ccccc4)C3)c[nH]c12` (centres unmarked) [PhTDIA], affinity at CjMTAN [1] was put at a Ki of 5.3 ± 0.3 nM.
With `CSC[C@H]1N[C@@H](c2c[nH]c3c(N)ncnc23)[C@H](O)[C@@H]1O` [MTIA], the affinity on CjMTAN [1], expressed as Ki, was 32.3 ± 3.4 nM.
As to `C[C@H]1O[C@@H](n2cnc3c(N)ncnc32)[C@H](O)[C@@H]1O` [5′-deoxyadenosine], at CjMTAN [2], the Km (as a rule, the substrate concentration at which the rate is half of its maximum) was found to be 21.4 ± 1.3 µM; the kcat – broadly, the number of substrate molecules converted per active site and unit of time at saturation – worked out at 0.92 ± 0.02 s⁻¹; the “h (Hill coefficient)” value was determined as 1.8 ± 0.2.
For 5′-deoxy-5′-Pro-DADMe-ImmA [PDIA], on CjMTAN [1], the Ki (in general, a dissociation constant, usually derived from enzyme kinetics or from competition with a known ligand) was determined as 5.1 ± 0.6 nM.
Turning to `Nc1ncnc2c(CN3C[C@H](CO)[C@@H](O)C3)c[nH]c12` [DIA], at CjMTAN [1] (MTDIA 2.9 nM vs DIA 2.7 μM), the “fold difference in affinity between MTDIA and DIA” value is listed as ~1000 fold. This molecule also registered a Ki at CjMTAN [1] of 2610 ± 332 nM.
Take 5′-methylthioadenosine: on CjMTAN [2], the Km stood at 7.1 ± 0.7 µM and the kcat is 0.80 ± 0.02 s⁻¹.
For the molecule `CSC[C@H]1O[C@@H](n2ccc3c(N)ncnc32)[C@H](O)[C@@H]1O` [MTT], at CjMTAN [1], the inhibitory constant (Ki) is 22100 ± 6080 nM.
In the case of `Nc1ncnc2c1ncn2[C@@H]1O[C@H](CO)[C@@H](O)[C@H]1O` [adenosine], at CjMTAN [2], the Km was determined as 7.5 ± 0.6 µM and the kcat was found to be 0.30 ± 0.01 s⁻¹.
Turning to `Nc1ncnc2c1ncn2[C@@H]1O[C@H](CSCC[C@H](N)C(=O)O)[C@@H](O)[C@H]1O` [S-5′-Adenosyl-L-homocysteine, S-5′-adenosyl-L-homocysteine], on CjMTAN [2], the Km is 12.2 ± 1.5 µM, the kcat was 0.55 ± 0.03 s⁻¹ and the “h (Hill coefficient)” value worked out at 2.6 ± 0.7.
Turning to `Nc1ncnc2c1ncn2[C@@H]1O[C@H](CCC(=O)c2cccc(C(=O)O)c2)[C@@H](O)[C@H]1O` [6-amino-6-deoxyfutalosine], on CjMTAN [2], the Km came to 3.5 ± 0.4 µM and the kcat was found to be 0.27 ± 0.01 s⁻¹.
`CCCCSC[C@H]1CN(Cc2c[nH]c3c(N)ncnc23)C[C@@H]1O` [BTDIA, BuS-DADMe-ImmA]: the slow-onset inhibition result on CjMTAN [1] (CjMTAN) is given as “slow-onset tight-binding inhibitors”. On CjMTAN [1], the affinity corresponds to a Ki of 4.1 ± 1 nM.
In the case of `Nc1ncnc2c(CN3CC(O)C(CSc4ccc(Cl)cc4)C3)c[nH]c12` (centres unmarked) [pCPTDIA], the Ki at CjMTAN [1] turned out to be 4.8 ± 0.3 nM.
Consider `CNC(C)C1CCC(N)C(OC2C(N)CC(N)C(OC3OCC(C)(O)C(NC)C3O)C2O)O1` (centres unmarked) [Gentamicin], for which the IC50 (as a rule, the concentration that gives 50% inhibition) in the test with C. jejuni [3] is 2100 ± 100 nM; in the test with C. jejuni [4], 390 ± 60 nM.

Source of the values: paper PMC6568325 (ACS chemical biology, 2018).
